# Measurements: ChEMBL document CHEMBL1156574, “Synthesis and biological properties of benzothiazole, benzoxazole, and chromen-4-one analogues of the potent antitumor agent 2-(3,4-dimethoxyphenyl)-5-fluorobenzothiazole (PMX 610, NSC 721648)” (J Med Chem, 2008)
# pIC50, pKi: −log10 of the molar value. The source made the active and inactive calls. The rule behind the calls is not given here.
# What was measured:
# MCF7 [1] = test: Antiproliferative activity against estrogen receptor positive human MCF7 cells after 72 hrs by MTT assay; assay type: functional; conditions: MCF7, 72 h
# Outline: (§1)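 Growth inhibition was tested in triplicate in breast lines MCF-7 (ER +ve) and MDA 468 (ER −ve). Values are means of three independent experiments, reported as GI50.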
# [2] = Cell cycle arrest in estrogen receptor deficient human MDA468 cells assessed as accumulation at G2/M phase at 1 uM after 24 hrs by flow cytometry; assay type: functional, cell-based; conditions: MDA-MB-468
# Outline: (§2)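 MDA 468 breast cells were left untreated or exposed for 24–72 h. Cellular DNA content was measured by flow cytometry, with 10 000 events per sample. Percentages in pre-G1, G1, S and G2/M were taken from the DNA histograms and compared with the nontreated control. Independent analyses were run ≥3 times.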
# [3] = Cell cycle arrest in estrogen receptor deficient human MDA468 cells assessed as accumulation at S phase at 1 uM after 24 hrs by flow cytometry; assay type: functional, cell-based; conditions: MDA-MB-468; outline: as §2
# [4] = Cell cycle arrest in estrogen receptor deficient human MDA468 cells assessed as accumulation at G2/M phase at 0.1 uM after 24 hrs by flow cytometry; assay type: functional, cell-based; conditions: MDA-MB-468; outline: as §2
# MDA-MB-468 = test: Induction of apoptosis in estrogen receptor deficient human MDA468 cells assessed as accumulation at preG1 phase at 1 uM after 24 hrs by flow cytometry; assay type: functional, cell-based; outline: as §2
# [5] = Antiproliferative activity against estrogen receptor deficient human MDA468 cells after 72 hrs by MTT assay; assay type: functional; conditions: MDA-MB-468, 72 h; outline: as §1
# [6] = Antiproliferative activity against estrogen receptor deficient human MDA468 cells after 72 hrs by MTT assay in presence of aryl hydrocarbon receptor antagonist alpha-naphthoflavone; assay type: functional; conditions: MDA-MB-468, 72 h
# [7] = target: T1, Aryl hydrocarbon receptor (Rattus norvegicus, UniProt P41738); test: Displacement of [3H]tetrachlorodibenzo-p-dioxin from aryl hydrocarbon receptor in CRL:WI rat liver cytosol
# T1 sequence (P41738 whole entry): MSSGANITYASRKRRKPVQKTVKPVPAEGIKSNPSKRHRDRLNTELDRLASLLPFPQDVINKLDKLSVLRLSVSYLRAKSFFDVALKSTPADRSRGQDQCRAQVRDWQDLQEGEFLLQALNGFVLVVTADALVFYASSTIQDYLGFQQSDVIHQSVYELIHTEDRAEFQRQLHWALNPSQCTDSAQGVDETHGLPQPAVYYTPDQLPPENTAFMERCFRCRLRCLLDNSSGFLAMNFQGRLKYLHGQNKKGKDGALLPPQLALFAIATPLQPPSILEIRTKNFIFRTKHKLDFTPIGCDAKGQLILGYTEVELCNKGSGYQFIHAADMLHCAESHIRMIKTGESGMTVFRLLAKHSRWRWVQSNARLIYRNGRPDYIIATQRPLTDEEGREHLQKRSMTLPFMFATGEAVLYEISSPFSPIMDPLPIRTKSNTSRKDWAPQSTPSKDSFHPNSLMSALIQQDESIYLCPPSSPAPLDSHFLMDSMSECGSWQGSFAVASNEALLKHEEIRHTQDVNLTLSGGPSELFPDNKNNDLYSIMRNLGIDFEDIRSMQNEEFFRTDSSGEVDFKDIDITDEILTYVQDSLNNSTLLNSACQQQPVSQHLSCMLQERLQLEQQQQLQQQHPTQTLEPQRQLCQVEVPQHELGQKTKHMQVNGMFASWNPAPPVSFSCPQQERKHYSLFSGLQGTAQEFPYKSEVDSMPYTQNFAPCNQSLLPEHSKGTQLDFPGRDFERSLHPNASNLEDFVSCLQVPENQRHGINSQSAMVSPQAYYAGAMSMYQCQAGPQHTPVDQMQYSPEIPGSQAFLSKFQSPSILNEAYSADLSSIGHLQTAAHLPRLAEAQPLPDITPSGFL
# Outline: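 Aryl hydrocarbon receptor binding was measured in CRL:WI rat liver cytosol by displacement of [3H]tetrachlorodibenzo-p-dioxin. IC50 was determined, and Ki was also reported.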
# [8] = Cell cycle arrest in estrogen receptor deficient human MDA468 cells assessed as accumulation at G2/M phase at 0.1 uM after 72 hrs by flow cytometry; assay type: functional, cell-based; conditions: MDA-MB-468; outline: as §2
# MCF7 [9] = test: Antiproliferative activity against human estrogen receptor positive MCF7 cells after 72 hrs by MTT assay in presence of aryl hydrocarbon receptor antagonist alpha-naphthoflavone; assay type: functional; conditions: MCF7, 72 h
# [10] = Cell cycle arrest in estrogen receptor deficient human MDA468 cells assessed as accumulation at G2/M phase at 0.1 uM after 48 hrs by flow cytometry; assay type: functional, cell-based; conditions: MDA-MB-468; outline: as §2
SMILES,GI50 (MCF7 [1]),GI50 [5],also measured
COc1ccc(-c2nc3cc(F)ccc3o2)cc1OC,0.83 µM,0.33 µM,Activity [2]: Active; Activity [3]: Active; Activity [4]: inactive; Activity (MDA-MB-468): Active
CS(=O)(=O)c1ccc2nc(-c3ccc(O)cc3)sc2c1,62.3 µM,42.2 µM,–
Oc1ccc(-c2nc3ccc(Br)cc3s2)cc1,4.16 µM,0.28 µM,–
COc1ccc(-c2nc3ccc(F)cc3o2)cc1,41 µM,9.55 µM,–
COc1ccc(-c2nc3cc(F)ccc3s2)cc1OC,< 0.0001 µM,< 0.0001 µM,GI50 [6]: 0.27 µM; pIC50 [7]: 7.60; pKi [7]: 8.17; Activity [4]: Active; Activity [8]: Active; GI50 (MCF7 [9]): 0.514 µM; Activity [10]: Active
COc1ccc2nc(-c3ccc(O)cc3)sc2c1,45.8 µM,9.67 µM,–
COc1ccccc1-c1nc2cc(F)ccc2o1,0.36 µM,0.27 µM,–
COc1cc(-c2nc3cc(F)ccc3o2)cc(OC)c1OC,16 µM,2.58 µM,–
COc1ccc(-c2cc(=O)c3cc(F)ccc3o2)cc1OC,83.4 µM,20.6 µM,–
COc1cccc(-c2nc3ccc(F)cc3o2)c1,35.1 µM,2.02 µM,–
COc1ccccc1-c1nc2ccc(F)cc2o1,0.82 µM,1.19 µM,–
COc1ccc(-c2nc3cc(F)ccc3[nH]2)cc1OC,85.7 µM,94.4 µM,Activity [3]: inactive; Activity [4]: inactive
COc1ccc(-c2nc3cc(F)ccc3o2)c(OC)c1,2.16 µM,0.54 µM,–
Oc1cccc(-c2nc3cc(F)ccc3s2)c1,0.57 µM,0.2 µM,–
CCOc1ccc2nc(-c3ccc(O)cc3)sc2c1,> 100 µM,> 100 µM,–
COc1ccc(-c2nc3ccc(F)cc3o2)cc1OC,3.53 µM,0.017 µM,–

SMILES,GI50 (MCF7 [1]),GI50 [5],also measured
Oc1ccc(-c2nc3cc(F)ccc3s2)cc1,0.4 µM,0.21 µM,–
COc1ccc(-c2cc(=O)c3ccc(F)cc3o2)cc1OC,27.9 µM,0.45 µM,–
COc1cccc(OC)c1-c1nc2ccc(F)cc2o1,90.7 µM,98.6 µM,–
Fc1ccc2nc(-c3ccc4c(c3)OCO4)oc2c1,19.2 µM,6.77 µM,–
CCc1ccc2nc(-c3ccc(O)cc3)sc2c1,> 100 µM,> 100 µM,–
Oc1ccc(-c2nc3cc(C(F)(F)F)ccc3s2)cc1,13.8 µM,0.1 µM,–
COc1cccc(OC)c1-c1nc2cc(F)ccc2o1,58.1 µM,22 µM,–
COc1cccc(-c2nc3cc(F)ccc3o2)c1,39.5 µM,0.87 µM,–
COc1cc(OC)cc(-c2nc3ccc(F)cc3o2)c1,3.72 µM,0.46 µM,–
Oc1ccc(-c2nc3ccc(F)cc3s2)cc1,54 µM,0.5 µM,–
Fc1ccc2oc(-c3ccc4c(c3)OCO4)nc2c1,61.4 µM,14.5 µM,–
COc1ccc(-c2nc3cc(F)ccc3o2)cc1,22.7 µM,0.76 µM,–
COc1cc(-c2nc3ccc(F)cc3o2)cc(OC)c1OC,1.09 µM,0.037 µM,–
COc1ccc(-c2nc3ccc(F)cc3o2)c(OC)c1,69.9 µM,3.29 µM,–
Oc1ccc(-c2nc3ccc(Cl)cc3s2)cc1,26.5 µM,0.28 µM,–
COc1cc(OC)cc(-c2nc3cc(F)ccc3o2)c1,45.4 µM,0.79 µM,–
